Laboratory results: ChEMBL document CHEMBL1155793, “Phenyl phosphotriester derivatives of AZT: variations upon the SATE moiety” (Bioorg Med Chem, 2008)
≈ marks a conversion by molar mass, not a printed value.

Assays:
[1] = Cytotoxicity against human MT4 cells; assay type: cell-based
[2] = Chemical stability in RPMI1640 medium at pH 7.5; assay type: physicochemical
How it was run: (§1)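 Compound at an initial 50 µM was incubated in water (pH 6.8) or RPMI 1640 (pH 7.5). Samples were analysed by on-line ISRP-cleaning HPLC: TEAA 20 mM pH 6.9 wash, then 0–80% acetonitrile gradient, UV 267 nm. Products were identified by HPLC/MS or co-injection. Half-lives came from pseudo-first-order mono- or polyexponential fits of peak areas. Mean of two experiments.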

[3] = Chemical stability in water at pH 6.8; assay type: physicochemical; how it was run: as §1
[4] = Stability in human CEM-SS cell extracts; assay type: ADME, cell-based
How it was run: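 CEM-SS cell extracts were incubated with compound at an initial 50 µM. Samples were analysed by on-line ISRP-cleaning HPLC (0–80% acetonitrile gradient in 20 mM TEAA pH 6.9, detection 267 nm), with metabolites identified by HPLC/MS or co-injection. Half-lives came from pseudo-first-order mono- or polyexponential regression. Mean of three experiments.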

[5] = Cytotoxicity against human thymidine kinase-deficient CEM cells; assay type: cell-based, CCRF-CEM
[6] = Lipophilicity, log P of the compound; assay type: physicochemical; details: octanol/water
How it was run: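 Log P values were calculated with software, not measured experimentally.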

[7] = test system: Human immunodeficiency virus 1; assay: Antiviral activity against HIV1 infected human CEM-SS cells; assay type: functional, organism-based; details: Human immunodeficiency virus 1, CEM-SS
[8] = test system: Human immunodeficiency virus 1; assay: Antiviral activity against HIV1 infected human MT4 cells; assay type: functional, organism-based; details: Human immunodeficiency virus 1, MT4
[9] = Cytotoxicity against human CEM-SS cells; assay type: cell-based
[10] = test system: Human immunodeficiency virus 1; assay: Antiviral activity against HIV1 infected human thymidine kinase-deficient CEM cells; assay type: functional, organism-based; details: Human immunodeficiency virus 1, CCRF-CEM
[11] = Stability in human CEM-SS cell culture medium; assay type: ADME, cell-based
How it was run: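 Compound at an initial 50 µM was incubated in culture medium of 90% RPMI 1640 plus 10% fetal calf serum, heat-inactivated 30 min at 56 °C. Analysis was by on-line ISRP-cleaning HPLC (0–80% acetonitrile in 20 mM TEAA pH 6.9, 267 nm) with HPLC/MS or co-injection identification. Half-lives came from pseudo-first-order exponential fits. Mean of three experiments.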

[12] = Aqueous solubility of the compound; assay type: physicochemical

Row | SMILES | CC50 [1] [µM] | half-life [2] [h] | half-life [3] [h] | half-life [4] [h] | CC50 [5] [µM] | logP ([6]; read-out: logP) | EC50 [7] [µM] | EC50 [8] [µM] | CC50 [9] [µM] | EC50 [10] [µM] | half-life [11] [h] | solubility [12] [µg/mL] | logP [6]
1 | Cc1cn([C@H]2C[C@H](N=[N+]=[N-])[C@@H](COP(=O)(OCCSC(=O)[C@@H](N)C(C)C)Oc3ccccc3)O2)c(=O)[nH]c1=O (stereo partly specified) | > 120 | < 0.0167 | 1820 | < 0.0167 | > 120 | 2 | 0.001 | 0.004 | > 120 | 81 | < 0.0167 |  | 
2 | Cc1cn([C@H]2C[C@H](N=[N+]=[N-])[C@@H](COP(=O)(OCCSC(=O)C(C)(C)CO)Oc3ccccc3)O2)c(=O)[nH]c1=O (stereo partly specified) | > 130 |  |  | 14.8 | > 130 | 2 | 0.006 | 0.03 | > 130 | 3.9 | 331 | 6640 (≈ 11.4 mM) | 
3 | Cc1cn([C@H]2C[C@H](N=[N+]=[N-])[C@@H](COP(=O)(OCCSC(=O)C(C)(CO)CO)Oc3ccccc3)O2)c(=O)[nH]c1=O (stereo partly specified) | > 150 |  |  | 178 | > 150 | 2 | 0.012 | 0.074 | > 150 | > 100 | 211 | 60600 (≈ 101 mM) | 
4 | Cc1cn([C@H]2C[C@H](N=[N+]=[N-])[C@@H](COP(=O)(OCCSC(=O)C(C)(C)C)Oc3ccccc3)O2)c(=O)[nH]c1=O (stereo partly specified) | > 10 |  |  | 1.5 | > 10 |  | 0.015 | 0.81 | > 10 | 0.45 | 607 | 57 (≈ 0.1 mM) | 2
5 | Cc1cn([C@H]2C[C@H](N=[N+]=[N-])[C@@H](COP(=O)(OCCSC(=O)C(C)(C)NC(=O)OC(C)(C)C)Oc3ccccc3)O2)c(=O)[nH]c1=O (stereo partly specified) |  | > 288 | > 480 | 40.8 |  |  |  |  |  |  | 338 |  | 
6 | Cc1cn([C@H]2C[C@H](N=[N+]=[N-])[C@@H](COP(=O)(OCCSC(=O)[C@@H](NC(=O)OC(C)(C)C)C(C)C)Oc3ccccc3)O2)c(=O)[nH]c1=O (stereo partly specified) |  | > 216 | > 960 | 106 |  |  |  |  |  |  | 197 |  | 
7 | Cc1cn([C@H]2C[C@H](N=[N+]=[N-])[C@@H](COP(=O)(OCCSC(=O)C(C)(C)N)Oc3ccccc3)O2)c(=O)[nH]c1=O (stereo partly specified) | > 120 | 0.1 | > 144 | 0.133 | > 120 | 2 | 0.009 | 0.054 | > 120 | 90 | < 0.0167 |  | 
8 | Cc1cn([C@H]2C[C@H](N=[N+]=[N-])[C@@H](CO)O2)c(=O)[nH]c1=O [ZIDOVUDINE] | > 100 |  |  |  | > 100 |  | 0.003 | 0.015 | > 100 | > 100 |  |  | 
